Measurements taken from ChEMBL document CHEMBL4304781, “Development of Highly Selective Pyrimidine-Based Aldosterone Synthase (CYP11B2) Inhibitors” (ACS Med Chem Lett, 2019).
pIC50: −log10 of the molar value. Converted amounts (≈) assume the structure as drawn.

Tests used:
[1] = biological target: T1, Cytochrome P450 11B2, mitochondrial (Homo sapiens, UniProt P19099); experiment: Inhibition of human recombinant CYP11B2 using deoxycorticosterone as substrate incubated for 90 mins by cell-based HPLC analysis
T1 sequence (P19099 whole entry): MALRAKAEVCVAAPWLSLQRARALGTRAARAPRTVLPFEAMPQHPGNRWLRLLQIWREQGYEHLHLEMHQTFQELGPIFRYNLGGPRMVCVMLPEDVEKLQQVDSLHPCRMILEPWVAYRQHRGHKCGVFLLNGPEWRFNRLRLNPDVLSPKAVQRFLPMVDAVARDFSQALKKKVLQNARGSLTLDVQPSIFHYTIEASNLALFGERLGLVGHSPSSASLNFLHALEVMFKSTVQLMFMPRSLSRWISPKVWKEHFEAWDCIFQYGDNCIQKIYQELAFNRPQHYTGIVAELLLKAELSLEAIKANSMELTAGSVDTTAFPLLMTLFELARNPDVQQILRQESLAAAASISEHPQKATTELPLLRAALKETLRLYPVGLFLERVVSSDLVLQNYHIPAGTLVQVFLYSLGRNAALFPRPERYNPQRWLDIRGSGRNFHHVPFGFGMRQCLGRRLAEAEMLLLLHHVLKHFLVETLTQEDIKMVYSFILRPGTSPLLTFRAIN
Procedure, shortened: (§1)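 Recombinant human CYP11B2 or CYP11B1. Substrate and product steroids both monitored by HPLC-MS. Selectivity taken as CYP11B1 IC50 / CYP11B2 IC50.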

[2] = biological target: T2, Cytochrome P450 11B1, mitochondrial (Homo sapiens, UniProt P15538); experiment: Inhibition of human recombinant CYP11B1 using deoxycortisol as substrate incubated for 60 mins by cell-based HPLC analysis; type: ADME; procedure, shortened: as §1
T2 sequence (P15538 whole entry): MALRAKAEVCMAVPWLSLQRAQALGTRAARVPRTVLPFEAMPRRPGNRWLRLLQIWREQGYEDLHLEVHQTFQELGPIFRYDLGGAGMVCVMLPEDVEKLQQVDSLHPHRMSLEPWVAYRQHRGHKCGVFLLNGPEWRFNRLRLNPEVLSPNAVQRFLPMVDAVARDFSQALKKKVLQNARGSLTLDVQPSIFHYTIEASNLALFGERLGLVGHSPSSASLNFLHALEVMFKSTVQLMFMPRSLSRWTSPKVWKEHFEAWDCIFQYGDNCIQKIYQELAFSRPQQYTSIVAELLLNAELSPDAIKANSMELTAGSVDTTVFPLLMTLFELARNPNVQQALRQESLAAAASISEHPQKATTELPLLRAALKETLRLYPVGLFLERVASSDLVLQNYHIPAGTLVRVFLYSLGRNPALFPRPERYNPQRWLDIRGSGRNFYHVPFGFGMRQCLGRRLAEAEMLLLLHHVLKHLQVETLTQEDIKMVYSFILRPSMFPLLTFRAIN

Homo sapiens = species: Homo sapiens; experiment: Selectivity index, ratio of IC50 for human recombinant CYP11B1 to IC50 for human recombinant CYP11B2; procedure, shortened: as §1
[3] = Stability in cynomolgus monkey liver microsomes assessed as parent compound remaining at 1 uM measured after 65 mins by LC/MS-MS analysis; type: ADME, Macaca fascicularis, Microsome; conditions: read-out: Stability
Procedure, shortened: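 Parent compound percentage remaining after 65 min incubation with cynomolgus monkey liver microsomes.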

[4] = Cmax in cynomolgus monkey at 1 mg/kg, po measured after 24 or 72 hrs; type: ADME, organism-based, Macaca fascicularis; design: dose 1 mg/kg, route oral; conditions: in vivo
Procedure, shortened: (§2)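 Male cynomolgus monkeys dosed orally at 1 mg/kg in 0.5% CMC, 0.1% Tween-80, 1% DMSO. Plasma drug concentrations followed out to 24 or 72 h. Cmax, Tmax, AUC0-24 and t1/2 derived from plasma levels.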

[5] = Tmax in cynomolgus monkey at 1 mg/kg, po measured after 24 or 72 hrs; type: ADME, organism-based, Macaca fascicularis; conditions: in vivo; procedure, shortened: as §2
[6] = AUC (0 to 24 hrs) in cynomolgus monkey at 1 mg/kg, po measured after 24 or 72 hrs; type: ADME, organism-based, Macaca fascicularis; design: time < 24 hr, dose 1 mg/kg, route oral; conditions: in vivo; procedure, shortened: as §2
[7] = Half life in cynomolgus monkey at 1 mg/kg, po measured after 24 or 72 hrs; type: ADME, organism-based, Macaca fascicularis; conditions: in vivo; procedure, shortened: as §2
[8] = Thermodynamic solubility in phosphate free buffer pH 7.4 incubated for 24 hrs by HPLC/LCMS-MS based shake flask method; type: physicochemical; conditions: read-out: Therm_solubility

Row | Compound | pIC50 [1] | pIC50 [2] | Ratio IC50 (Homo sapiens) | remaining at 65 min, 1 µM [3] | Cmax [4] | Tmax [5] | AUC(0-t) at 24 h [6] | half-life [7] | solubility thermodynamic at 24 h [8]
1 | Fc1ccc2nc(-c3cnccn3)n(C3CC3)c2c1 | 6.27 | < 5.00 | > 18 | – | – | – | – | – | –
2 | N#Cc1ccc2nc(-c3cncnc3C(F)(F)F)n(C3CC3)c2n1 | 7.62 | 5.32 | 200 | 87% | 1680 nM | 0.5 h | 10.1 µM·h | 5.3 h | 153 µM (≈ 50.5 µg/mL)
3 | N#Cc1ncncc1-c1nc2cc(F)c(F)cc2n1C1CC1 | 7.89 | 5.30 | 383 | 85% | – | – | – | – | –
4 | CNc1ncncc1-c1nc2cc(F)c(F)cc2n1C1CC1 | > 8.70 | 6.41 | > 195 | – | – | – | – | – | –
5 | Fc1cc2nc(-c3cncnc3NCCC(F)(F)F)n(C3CC3)c2cc1F | 8.52 | 6.42 | 126 | 55% | – | – | – | – | –
6 | Fc1ccc2nc(-c3cncnc3)n(C3CC3)c2c1 | – | – | 136 | – | – | – | – | – | –
7 | Fc1ccc2nc(-c3cncs3)n(C3CC3)c2c1 | 7.21 | 5.34 | 73 | – | – | – | – | – | –
8 | Fc1ccc2nc(-n3ccnn3)n(C3CC3)c2c1 | 5.97 | 5.04 | 8.5 | – | – | – | – | – | –

Now from value to molecule:

Row | pIC50 [1] | pIC50 [2] | Ratio IC50 (Homo sapiens) | remaining at 65 min, 1 µM [3] | Cmax [4] | Tmax [5] | AUC(0-t) at 24 h [6] | half-life [7] | solubility thermodynamic at 24 h [8] | Compound
9 | < 5.00 | < 5.00 | – | – | – | – | – | – | – | Fc1ccc2nc(-c3cnco3)n(C3CC3)c2c1
10 | 8.05 | 5.69 | 226 | 84% | 1000 nM | 2 h | 8.3 µM·h | 5.4 h | – | N#Cc1ccc2nc(-c3cncnc3C(F)F)n(C3CC3)c2c1
11 | 8.30 | 5.72 | 381 | 80% | – | – | – | – | – | CC(C)c1ncncc1-c1nc2cc(F)c(F)cc2n1C1CC1
12 | 7.80 | 5.38 | 261 | 62% | – | – | – | – | – | N#Cc1ccc2nc(-c3cncnc3C(F)(F)F)n(C3CC3)c2c1
